Drawing on ChEMBL document CHEMBL5712072, “Epigenetic targeting of Hedgehog pathway transcriptional output through BET bromodomain inhibition” (Nat Med, 2014), this text covers Activity and inhibition for two molecules.

Calls of active or inactive are those of the source. The rule behind the calls is not given here.

The test system of test [1] is Basal cell carcinoma cell (Mus musculus). As to the kind of experiment: Antitumor activity in mouse basal cell carcinoma allografted in mouse assessed as reduction in tumor growth at 100 mg/kg/day, ip.
Test [2] has as its system MEF. In words: Downregulation of Gli transcription in Sufu-/- MEF cells by immunoblot analysis. The format is functional, cell-based. As to conditions: Mus musculus. In outline: (§1)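 Sufu−/− MEFs exposed to DMSO or 1 uM of JQ1, GDC-0449, LDE225 or SANT-1; RIPA lysis 30min on ice, cleared 13000rpm 15min 4°C; SDS-PAGE immunoblot with anti-GLI1, β-tubulin as loading control.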

Test [3] relates to Medulloblastoma cell. In words: Induction of apoptosis in mouse wildtype SMO expressing medulloblastoma cells assessed as late apoptotic cells by annexin-V/PI staining based flow cytometric analysis (reference value: 2.5%). (In general: Flow cytometry measures light scatter and fluorescence of single cells or particles in a stream.)
Test [4] concerns the target Bromodomain-containing protein 4 (Mus musculus) (UniProt Q9ESU6). As to the kind of experiment: Inhibition of BRD4 in mouse Hh-Light2 cells assessed as inhibition in Gli1 protein level by immunoblot analysis. Background: Immunoblotting shows a protein as a band on a membrane.
Test [5] concerns Medulloblastoma cell. As to the kind of experiment: Induction of apoptosis in mouse wildtype SMO expressing medulloblastoma cells assessed as necrotic cells by annexin-V/PI staining based flow cytometric analysis (reference value: 22%).
The target of test [6] is Zinc finger protein GLI2 (Homo sapiens) (UniProt P10070). As to the kind of experiment: Inhibition of human GLI2 expressed in Hh-Light2 cells assessed as reduction in Gli1 mRNA expression level by qRT-PCR analysis. The test is classed as cell-based. In outline: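 Hh-Light2 cells transiently transfected (Turbofect) with full-length murine HA-Gli2-FL or N-terminally truncated human Myc-GLI2-DN; drugs (1 uM JQ1, GDC-0449, LDE225 or SANT-1) added 24hr post-transfection; Gli1 mRNA by SYBR Green qRT-PCR; mean of triplicates ± SD.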
Chain of Zinc finger protein GLI2 (Homo sapiens) (P10070 whole entry, the tested form may be a part): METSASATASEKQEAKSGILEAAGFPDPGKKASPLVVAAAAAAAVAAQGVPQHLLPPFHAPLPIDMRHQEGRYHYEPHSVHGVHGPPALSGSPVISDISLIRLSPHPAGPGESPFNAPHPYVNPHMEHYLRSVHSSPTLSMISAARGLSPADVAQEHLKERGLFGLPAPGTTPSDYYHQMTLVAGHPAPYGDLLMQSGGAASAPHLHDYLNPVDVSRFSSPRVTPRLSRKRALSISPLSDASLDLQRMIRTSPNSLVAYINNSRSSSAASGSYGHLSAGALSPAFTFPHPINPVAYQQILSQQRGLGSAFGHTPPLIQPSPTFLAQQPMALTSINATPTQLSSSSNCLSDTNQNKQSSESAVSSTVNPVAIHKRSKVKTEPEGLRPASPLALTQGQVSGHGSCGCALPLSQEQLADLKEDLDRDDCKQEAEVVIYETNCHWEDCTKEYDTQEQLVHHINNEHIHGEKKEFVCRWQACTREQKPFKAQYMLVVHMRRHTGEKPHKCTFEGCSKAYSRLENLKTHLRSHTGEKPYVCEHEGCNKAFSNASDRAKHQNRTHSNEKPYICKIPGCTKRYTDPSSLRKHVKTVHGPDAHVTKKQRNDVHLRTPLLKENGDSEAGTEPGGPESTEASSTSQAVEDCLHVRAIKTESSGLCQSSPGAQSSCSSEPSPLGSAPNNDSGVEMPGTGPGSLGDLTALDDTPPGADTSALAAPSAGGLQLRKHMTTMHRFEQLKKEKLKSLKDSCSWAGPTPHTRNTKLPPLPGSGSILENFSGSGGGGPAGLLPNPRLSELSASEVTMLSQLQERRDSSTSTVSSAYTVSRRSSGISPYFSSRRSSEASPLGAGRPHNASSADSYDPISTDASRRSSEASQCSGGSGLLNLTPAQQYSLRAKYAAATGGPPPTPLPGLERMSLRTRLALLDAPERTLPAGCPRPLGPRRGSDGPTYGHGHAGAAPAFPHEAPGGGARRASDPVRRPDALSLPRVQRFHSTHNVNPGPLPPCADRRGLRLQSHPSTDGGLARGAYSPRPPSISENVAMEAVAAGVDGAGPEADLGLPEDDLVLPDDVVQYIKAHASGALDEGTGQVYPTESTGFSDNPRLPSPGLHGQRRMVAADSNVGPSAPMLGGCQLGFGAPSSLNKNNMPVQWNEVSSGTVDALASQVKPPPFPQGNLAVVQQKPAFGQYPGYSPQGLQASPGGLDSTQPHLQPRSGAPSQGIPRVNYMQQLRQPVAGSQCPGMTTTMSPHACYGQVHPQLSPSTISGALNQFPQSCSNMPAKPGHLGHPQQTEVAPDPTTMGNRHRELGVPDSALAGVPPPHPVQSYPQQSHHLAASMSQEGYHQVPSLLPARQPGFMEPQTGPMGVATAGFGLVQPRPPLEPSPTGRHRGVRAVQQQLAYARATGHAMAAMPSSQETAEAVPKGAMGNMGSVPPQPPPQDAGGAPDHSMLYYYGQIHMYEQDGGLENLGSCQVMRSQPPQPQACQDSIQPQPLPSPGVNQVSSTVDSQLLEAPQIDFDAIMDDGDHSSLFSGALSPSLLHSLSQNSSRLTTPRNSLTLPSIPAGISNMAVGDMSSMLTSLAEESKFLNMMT
In general terms: In qPCR the cycle at which signal appears reflects the starting amount.

For test [7], the system named is Medulloblastoma cell. In words: Induction of apoptosis in human wildtype SMO expressing medulloblastoma cells assessed as early apoptotic cells by annexin-V/PI staining based flow cytometric analysis (reference value: 0.59%). The test is classed as functional.
The test system of test [8] is Medulloblastoma cell. As to the kind of experiment: Antiproliferative activity against in […] medulloblastoma cells expressing SmoWT-MB cells from mouse assessed as cell proliferation by EdU analysis. The test is classed as functional, cell-based. The essentials:
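SmoWT-MB cells given 0.1uM GDC-0449 or LDE225 (or JQ1 1 uM); 10uM EdU added for final 6-8hrs; EdU+ cells detected by Click-iT flow cytometry or imaging, DAPI counterstain; proliferation index = EdU+/DAPI+ cells; group means ± SD.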

Test [9] deals with Bromodomain-containing protein 4 (Mus musculus) (UniProt Q9ESU6). As to the kind of experiment: Inhibition of BRD4 in mouse Hh-Light2 cells assessed as Gli1 mRNA level by qRT-PCR analysis.
Test [10] has as its system Medulloblastoma cell. As to the kind of experiment: Induction of apoptosis in human wildtype SMO expressing medulloblastoma cells assessed as viable cells by annexin-V/PI staining based flow cytometric analysis (reference value: 74.9%). The format is functional.
Test [11] deals with MEF. As to the kind of experiment: Downregulation of Gli1 protein expression in Sufu-/- MEF cells by immunoblot analysis. The test is classed as functional, cell-based. As to conditions: Mus musculus. In outline: as §1

In the case of `CNCc1ccc(C)c(NC(=O)c2ccc(Nc3nc(-c4ccccc4)c4ccccc4n3)cc2)c1`, the result in [1] was Active.
On to `Cc1c(C(=O)Nc2ccc(N3C[C@@H](C)O[C@@H](C)C3)nc2)cccc1-c1ccc(OC(F)(F)F)cc1` [SONIDEGIB], for which the result in the test on MEF [2] and in the test with MEF [11] was inactive. Besides, the Activity in the test on Medulloblastoma cell [3] is 7.15%; in the test with Medulloblastoma cell [5] it was 58.8%; in the test with Medulloblastoma cell [7], 1.09%; with Medulloblastoma cell [10] it was 33%. Moreover, the inhibition entry in test [4] and in [9] was “Active” in each case. For the same molecule, the inhibition entry in [6] was “inactive”. Also, the outcome in the test with Medulloblastoma cell [8] was Active.
